Results taken from ChEMBL document CHEMBL1153763, “Discovering a new analogue of thalidomide which may be used as a potent modulator of TNF-alpha production” (Eur J Med Chem, 2009).

Assays:
[1] = tested on: HT-29; assay: Cytotoxicity against human HT-29 cells by MTT assay; format: functional, cell-based
[2] = tested on: DLD-1; assay: Cytotoxicity against human DLD1 cells by MTT assay; format: functional, cell-based
[3] = tested on: HL-60; assay: Inhibition of okadaic acid-induced TNFalpha production in human HL60 cells at 30 uM after 16 hrs by ELISA relative to control; format: functional; conditions: HL-60, 16 h, values are per cent of control
Procedure, shortened: (§1)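 HL-60 cells in RPMI 1640 with 10% fetal bovine serum, 2 mM L-glutamine and penicillin/streptomycin, 37 °C, 5% CO2. Exponential cells (5×10^5 cells/mL) given 50 nM okadaic acid plus compound (30 µM) for 16 h. Cell number and morphology checked microscopically. Supernatant TNF-α measured by human TNF-α ELISA, expressed as % of okadaic acid-only treatment (100%). At least three experiments, triplicate means.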

[4] = tested on: HL-60; assay: Enhancement of 12-O-tetradecanoylphorbol-13-acetate-induced TNFalpha production in human HL60 cell at 30 uM after 16 hrs by ELISA relative to control; format: functional
Procedure, shortened: as §1, with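 “co-treated with 10” for “given 50”, “TPA” for “okadaic acid”, “TPA-only” for “okadaic acid-only”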

[5] = tested on: ST486; assay: Cytotoxicity against human ST486 cells by MTT assay; format: functional, cell-based
[6] = tested on: HL-60; assay: Cytotoxicity against human HL60 cells by MTT assay; format: functional, cell-based
[7] = tested on: HUVEC; assay: Cytotoxicity against HUVEC by MTT assay; format: cell-based; conditions: Homo sapiens

SMILES | IC50 [1] [µM] | IC50 [2] [µM] | response, % of control at 30 µM [3] [%] | Activity [4] [%] | IC50 [5] [µM] | IC50 [6] [µM] | IC50 [7] [µM]
CN(C)CCN1C(=O)CCC(N2C(=O)c3ccccc3C2=O)C1=O (stereo unspecified) | > 50 | > 50 | 93 | 125 | > 50 | > 50 | > 50
CN(C)CCN1C(=O)CCC(n2c(=O)c3cc4c(=O)n(C5CCC(=O)N(CCN(C)C)C5=O)c(=O)c4cc3c2=O)C1=O (stereo unspecified) | > 50 | > 50 | 77 | 138 | > 50 | > 50 | > 50
CN(CCN1C(=O)CCC(N2C(=O)c3ccccc3C2=O)C1=O)CCN1C(=O)CCC(N2C(=O)c3ccccc3C2=O)C1=O (stereo unspecified) | > 50 | > 50 | 99 | 159 | > 50 | > 50 | > 50
O=C1CCC(N2C(=O)c3cccc4cc([N+](=O)[O-])cc(c34)C2=O)C(=O)N1 (stereo unspecified) | > 50 | > 50 | 47 | 248 | > 50 | > 50 | > 50
CN(C)CCN1C(=O)CCC(N2C(=O)c3cccc4cccc(c34)C2=O)C1=O (stereo unspecified) | > 50 | > 50 | 91 | 107 | > 50 | > 50 | > 50
CN(C)CCN1C(=O)CCC(N2C(=O)c3cccc4cc([N+](=O)[O-])cc(c34)C2=O)C1=O (stereo unspecified) | > 50 | > 50 | 48 | 124 | > 50 | > 50 | > 50
Nc1cc2c3c(cccc3c1)C(=O)N(C1CCC(=O)NC1=O)C2=O (stereo unspecified) | > 50 | > 50 | 46 | 138 | > 50 | > 50 | > 50
NC(=O)CCC(C(=O)O)N1C(=O)c2cc3ccccc3cc2C1=O (stereo unspecified) | > 50 | > 50 | 60 | 258 | > 50 | > 50 | > 50
NC(=O)CCC(C(=O)O)N1C(=O)c2ccc3ccccc3c2C1=O (stereo unspecified) | > 50 | > 50 | 111 | 146 | > 50 | > 50 | > 50
CN(C)CCN1C(=O)CCC(N2C(=O)c3cccc4cc(N)cc(c34)C2=O)C1=O (stereo unspecified) | > 50 | > 50 | 47 | 132 | > 50 | > 50 | > 50
CN(C)CCN1C(=O)CCC(N2C(=O)c3cc4ccccc4cc3C2=O)C1=O (stereo unspecified) | > 50 | > 50 | 50 | 149 | > 50 | > 50 | > 50
CN(C)CCN1C(=O)CCC(N2C(=O)c3ccc4ccccc4c3C2=O)C1=O (stereo unspecified) | > 50 | > 50 | 59 | 105 | > 50 | > 50 | > 50
O=C1CCC(N2C(=O)c3cc4ccccc4cc3C2=O)C(=O)N1 (stereo unspecified) | > 50 | > 50 | 138 | 166 | > 50 | > 50 | > 50
O=C1CCC(N2C(=O)c3ccc4ccccc4c3C2=O)C(=O)N1 (stereo unspecified) | > 50 | > 50 | 78 | 161 | > 50 | > 50 | > 50
O=C1CCC(N2C(=O)C(c3ccccc3)=C(c3ccccc3)C2=O)C(=O)N1 (stereo unspecified) | > 50 | > 50 | 47 | 147 | > 50 | > 50 | > 50
NC(=O)CCC(C(=O)O)N1C(=O)C(c2ccccc2)=C(c2ccccc2)C1=O (stereo unspecified) | > 50 | > 50 | 66 | 146 | > 50 | > 50 | > 50
O=C1CCC(n2c(=O)c3cc4c(=O)n(C5CCC(=O)NC5=O)c(=O)c4cc3c2=O)C(=O)N1 (stereo unspecified) | > 50 | > 50 | 34 | 294 | > 50 | > 50 | > 50
CN(C)CCN1C(=O)CCC(N2C(=O)C(c3ccccc3)=C(c3ccccc3)C2=O)C1=O (stereo unspecified) | > 50 | > 50 | 6 | 672 | > 50 | > 50 | > 50
NC(=O)CCC(C(=O)O)N1C(=O)c2cccc3cccc(c23)C1=O (stereo unspecified) | > 50 | > 50 | 55 | 116 | > 50 | > 50 | > 50
NC(=O)CCC(C(=O)O)N1C(=O)c2cccc3cc([N+](=O)[O-])cc(c23)C1=O (stereo unspecified) | > 50 | > 50 | 51 | 86 | > 50 | > 50 | > 50
NC(=O)CCC(C(=O)O)N1C(=O)c2cccc3cc(N)cc(c23)C1=O (stereo unspecified) | > 50 | > 50 | 49 | 140 | > 50 | > 50 | > 50
O=C1CCC(N2C(=O)c3cccc4cccc(c34)C2=O)C(=O)N1 (stereo unspecified) | > 50 | > 50 | 49 | 158 | > 50 | > 50 | > 50
O=C1CCC(N2C(=O)c3ccccc3C2=O)C(=O)N1 (stereo unspecified) [THALIDOMIDE] | > 50 | > 50 | 53 | 164 | > 50 | > 50 | > 50
